High-throughput results (PubChem BioAssay)
Sampled rows, rich in hits. Any-hit rate of the full collection: about 3%.
PLC-gamma1 inh: PLC-gamma1 enzyme inhibitors, primary screen, biochemical, fluorescence, purified enzyme; 1-phosphatidylinositol 4,5-bisphosphate phosphodiesterase gamma-1 (Homo sapiens), P19174; AID 720700, 2013; fluorogenic substrate; actives 0.84% (n = 370,000); inhibition, % at 12.2 µM; in the data active means inhibition above about 9.5%
Target sequence (P19174 whole entry, looked up): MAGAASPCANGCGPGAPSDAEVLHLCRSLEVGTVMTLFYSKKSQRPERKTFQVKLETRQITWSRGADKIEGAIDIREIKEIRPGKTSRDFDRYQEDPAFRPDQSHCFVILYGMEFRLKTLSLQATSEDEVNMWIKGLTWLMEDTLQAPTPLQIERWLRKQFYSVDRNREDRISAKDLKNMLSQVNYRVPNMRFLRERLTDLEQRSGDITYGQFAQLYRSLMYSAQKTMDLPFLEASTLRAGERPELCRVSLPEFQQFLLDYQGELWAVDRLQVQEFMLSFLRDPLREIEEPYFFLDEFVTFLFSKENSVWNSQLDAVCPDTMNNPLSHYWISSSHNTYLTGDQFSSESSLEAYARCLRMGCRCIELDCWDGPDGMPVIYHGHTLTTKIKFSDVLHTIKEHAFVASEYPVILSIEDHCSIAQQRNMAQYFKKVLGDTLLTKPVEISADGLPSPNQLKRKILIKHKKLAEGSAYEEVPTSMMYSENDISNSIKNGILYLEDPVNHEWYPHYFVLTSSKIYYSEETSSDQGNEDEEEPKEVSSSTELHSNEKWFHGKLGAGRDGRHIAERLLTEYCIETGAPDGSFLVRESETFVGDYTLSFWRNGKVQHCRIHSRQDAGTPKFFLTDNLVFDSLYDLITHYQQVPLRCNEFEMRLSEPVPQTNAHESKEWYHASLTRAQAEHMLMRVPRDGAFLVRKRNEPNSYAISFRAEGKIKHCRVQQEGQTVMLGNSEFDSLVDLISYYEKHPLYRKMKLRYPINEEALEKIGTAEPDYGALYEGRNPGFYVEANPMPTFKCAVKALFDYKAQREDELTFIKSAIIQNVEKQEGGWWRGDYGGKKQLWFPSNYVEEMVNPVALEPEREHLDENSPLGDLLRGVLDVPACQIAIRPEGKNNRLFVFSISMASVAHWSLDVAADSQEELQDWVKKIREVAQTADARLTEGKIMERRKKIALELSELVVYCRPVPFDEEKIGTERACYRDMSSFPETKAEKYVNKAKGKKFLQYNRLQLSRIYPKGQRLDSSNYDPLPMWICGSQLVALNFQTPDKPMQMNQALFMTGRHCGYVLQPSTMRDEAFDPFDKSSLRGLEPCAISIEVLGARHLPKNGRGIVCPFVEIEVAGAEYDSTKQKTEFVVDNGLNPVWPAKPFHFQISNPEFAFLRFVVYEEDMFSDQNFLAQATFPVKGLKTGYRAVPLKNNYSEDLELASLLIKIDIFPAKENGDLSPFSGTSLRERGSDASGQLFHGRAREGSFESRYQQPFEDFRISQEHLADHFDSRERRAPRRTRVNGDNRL
DDE Tn7 FP inh: inhibitors of Tn7 peptide binding to fibrin DD(E), primary screen, biochemical, fluorescence polarization, human fibrin, Tn7 probe. actives 0.13% (n = 370,000). FP displacement of FITC-Tn7 peptide from fibrin DD(E); 0% = median of compound wells per plate. AID 720508, 2013. inhibition, % at 8.3 µM;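 active means inhibition above the mean of compounds falling within the control limits plus 3 SD of them, cut at about 14% in these data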;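 further: 0% = plate median of compound wells and 100% = 10 µM Aha-Tn7 peptide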
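Also added: labelled Tn7 tracer, 0.1 µM; Assay system: human fibrin DD(E) protein; Amount: 2 µM fibrin DD(E); Schedule: 10 min compound pre-incubation, 3 h probe incubation at room temperature; Repeats: one replicate per compound; Read-out basis: percent inhibition; Measured by: fluorescence polarization of the labelled Tn7 tracer.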
proKLK7 act: proKLK7 zymogen activators, primary screen, biochemical, fluorescence intensity; Kallikrein-7 (Homo sapiens), P49862; actives 0.9% (n = 370,000); purified proKLK7, EDANS-DABCYL substrate fluorescence; 100% is mature enzyme control, 0% vehicle; activation, % at 7 µM; AID 652039, 2013;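 active means activation above the mean of all tested compounds plus 3 SD, computed per campaign excluding outliers beyond control limits, cut at about 13% in these data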
PLC-beta3 inh: human PLC-beta3 inhibitors, primary screen, biochemical, fluorescence | 1-phosphatidylinositol 4,5-bisphosphate phosphodiesterase beta-3 (Homo sapiens), Q01970 | Purified PLC-beta3, fluorogenic substrate | inhibition, % at 12.2 µM | actives 0.18% (n = 370,000);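 further: 0% = median of compound wells on plate and 100% = full blocker control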
CendR NRP1 mod: modulators of CendR peptide binding to NRP-1, primary screen, biochemical, fluorescence polarization, uHTS; FAM-RPARPAR peptide binding to NRP-1; inhibition, % at 25 µM; actives 0.85% (n = 360,000);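 active means inhibition or corrected inhibition above about 18%, plus a signal ratio from 0.5 to 1.5, limit read from the data, passing the limit was not always enough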
Tn6 DDE FP: inhibitors of Tn6 peptide binding to fibrin DD(E), primary screen, biochemical, fluorescence polarization, human fibrin, Tn6 probe. Fibrinogen beta chain (Homo sapiens), P02675. Fibrin DD(E) TRITC-Tn6 fluorescence polarization displacement. inhibition, % at 8.3 µM. actives 0.21% (n = 370,000);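 active means inhibition above a per-campaign cutoff: mean of compounds within control limits plus 3 SD, cut at about 15% in these data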;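 further: 0% = median of all compound wells on the plate and 100% = blocking peptide control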
PLCg1 ctr: PLC-gamma1 enzyme inhibitors, counter-screen for PLC-beta3 inhibitor project, biochemical, fluorescence; inhibition, % at 12.3 µM; AID 743258, 2014; actives 3.1% (n = 3,300); shares compounds with PLC-gamma1 inh; purified PLC-gamma1, fluorogenic substrate; in the data active means inhibition above about 9.5%
PLCbeta3 conf: PLC-beta3 inhibitor confirmation, biochemical, fluorescence, purified enzyme. shares compounds with PLC-gamma1 inh. AID 743261, 2014. fluorogenic substrate fluorescence. inhibition, % at 12.3 µM. actives 1% (n = 3,300)
* marks the source's active call; other numbers are inactive results; / = no result given. Unless noted, no stated cut-off is given here; in the data, active means inhibition above about 11%; inactive means the rest.

SMILES	PLC-gamma1 inh	DDE Tn7 FP inh	proKLK7 act	PLC-beta3 inh	CendR NRP1 mod	Tn6 DDE FP	PLCg1 ctr	PLCbeta3 conf
CCOc1cc(/C=N/NC(=O)N/N=C/c2ccc(O)c(OCC)c2)ccc1O	6	-8	0	13*	/	-4	4	-2
CC1(C)CC(=O)C(C2=NC3(CCCCCC3)Cc3ccccc32)=C(O)C1	10*	-1	0	2	14	-5	3	4
Cn1c(C(=O)NCCCN2CCOCC2)cc2c(=O)n(C)c3ccccc3c21	-7	-1	-1	-8	-1	-5	/	/
COc1ccc(CCNC(=O)C2CCN(S(=O)(=O)c3cnc[nH]3)CC2)cc1OC	-2	-3	0	-1	-2	2	/	/
CCOC(=O)N1CCN(C(=O)C[C@@H]2C(=O)N(Cc3ccc(OC)cc3)C3=CCN(C(=O)OC(C)(C)C)C[C@]32C(=O)OCC)CC1	0	2	1	3	/	-2	/	/
CCCCCC(=O)Nc1ccc(N2CCN(S(C)(=O)=O)CC2)cc1	9.7*	1	0	4	-4	-6	-6	-4
O=C1CCN(Cc2ccc(O)cc2)CCN1[C@H](CO)c1ccccc1	9.7*	2	0	4	-1	2	-2	-1
COC(=O)c1ccccc1NN=Nc1ccccc1[N+](=O)[O-]	2	-3	0	13*	4	3	-3	0
COc1cccc(/C=N/NC(=S)Nc2cccnc2)c1	-2	-1	1	2	9	-1	/	/
Cc1ccnc(NC(=O)c2ccc(Cl)c(NC(=O)C(C)Oc3ccccc3)c2)c1 (configuration not stated)	9.9*	-8	0	5	9	1	-5	-4
O=C(c1ccccc1)N1CCN=C1SCc1ccc([N+](=O)[O-])cc1	9.6*	6	0	-3	12	1	-3	0
COC(=O)[C@]12C[C@H](CC(=O)NCCc3ccccc3OC)C(=O)N(Cc3ccco3)C1=C[C@H](COCc1ccccc1)O[C@@H]2C	0	-4	0	-3	/	-6	/	/
COC(=O)C1=CN(C2CC2)C=C(C(=O)OC)C1c1ccc(C(=O)OC)cc1	-152	-9	3	-216	-4	-7	/	/
CCN(C(=O)CSc1nnc(-c2cccnc2)n1Cc1ccco1)c1ccccc1	3	3	0	-3	/	4	/	/
CN1CCN(C(=S)NC(=O)c2ccc(Cl)cc2)CC1	-3	3	0	-4	2	-3	/	/
Cc1nc2cc(-c3ccccc3)nn2c(C)c1CCC(=O)NCc1ccco1	-128	4	0	-171	-4	-3	/	/
CC(C)NC(=O)CC1C(=O)N(Cc2ccccc2)C(C)c2nc3ccccc3n21 (configuration not stated)	13*	-3	0	4	-4	1	-2	-1
COc1ccc(-n2c(COc3ccc(Cl)cc3)nnc2SCC(=O)c2ccc(-c3ccccc3)cc2)cc1	3	-5	-1	-1	/	3	/	/
O=C(CCNS(=O)(=O)c1ccccc1C(F)(F)F)NCCCSc1ccccc1	12*	-2	0	-1	0	0	-6	-1
COc1ccc(NC(=O)c2cc(-c3cc(F)ccc3OCC3CCCO3)n[nH]2)cc1OC (configuration not stated)	12*	-1	0	3	1	-13	-2	0
CC(C)C(C(=O)NCc1ccco1)N(C(=O)CNS(=O)(=O)c1ccccc1)C1CCCC1 (configuration not stated)	3	-2	1	12*	2	-1	-1	4
COC(=O)[C@H]1C[C@@]2(C)c3ccccc3N(S(=O)(=O)c3ccccc3)[C@H]2N1	-1	2	0	3	/	-3	/	/
CCOC(=O)C1=C(C)NC2=C(C(=O)CCC2)C1c1ccc(O)c(OCC)c1 (configuration not stated)	-7	4	1	-6	9	8	/	/
O=C(Cc1ccccc1)Nc1ccc(N2CCOCC2)cc1N1CCOCC1	15*	-6	0	7	19	6	-6	-4
O=C(CN1C(=O)c2cccnc2Oc2ccc(Cl)cc21)N1CCCCCC1	4	-2	-1	-4	8	2	/	/
SMILES	PLC-gamma1 inh	DDE Tn7 FP inh	proKLK7 act	PLC-beta3 inh	CendR NRP1 mod	Tn6 DDE FP	PLCg1 ctr	PLCbeta3 conf
O=C(CSc1nnc(SCc2cccc3ccccc23)s1)c1ccc(F)cc1	-2	4	0	-3	/	-7	/	/
Cc1ccc2c(c1)NC(=O)C(CC(=O)NCCCN1CCN(c3cc(Cl)ccc3C)CC1)O2 (configuration not stated)	9.5*	4	0	6	-12	-4	-17	-11
CCN1CCN(C(=O)CN(CCc2ccccc2)S(C)(=O)=O)CC1	9.9*	3	0	3	-5	-1	-6	0
COc1cccc(C(=O)Nc2ncc3c(n2)CC(C)CC3=O)c1 (configuration not stated)	-1	-6	-1	2	-11	1	/	/
Oc1ccc(C[C@@H]2CNCCN2CCCCC2CCCCC2)cc1	9	-7	0	14*	16	4	3	3
COc1ccc2c(c1)CCCN2C(=O)C1CCCN(S(=O)(=O)c2cccc3cccnc23)C1 (configuration not stated)	-1	6	0	-5	/	-1	/	/
CC12CCC(CC1=O)C2(C)C (configuration not stated)	6	-1	0	4	12	2	/	/
O=C(NCc1ccccc1)C(c1ccco1)N1CCN(CCN2CCOCC2)CC1 (configuration not stated)	-3	3	0	-5	/	-1	/	/
Cc1ccc(C(C)C)cc1S(=O)(=O)NCc1cccnc1	9.9*	-4	0	3	17	-6	-6	-4
